From PubChem BioAssay AID602271 (Johns Hopkins Ion Channel Center, 2012)
The source made the active and inactive calls.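 Rule for the calls: active = changes KCNQ2 potassium channel current, up or down, at some tested dose, giving a fitted dose response; inactive = no effect at any dose or no dose response.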

Each compound was assayed against Potassium voltage-gated channel subfamily KQT member 2 (Rattus norvegicus) (UniProt O88943) (assay: blockers of KCNQ2 potassium current – automated electrophysiology, CHO cells, orthogonal assay, SAR follow-up (AID 602271)). Settings: automated patch clamp current.
Chain of Potassium voltage-gated channel subfamily KQT member 2 (Rattus norvegicus) (O88943 whole entry, looked up): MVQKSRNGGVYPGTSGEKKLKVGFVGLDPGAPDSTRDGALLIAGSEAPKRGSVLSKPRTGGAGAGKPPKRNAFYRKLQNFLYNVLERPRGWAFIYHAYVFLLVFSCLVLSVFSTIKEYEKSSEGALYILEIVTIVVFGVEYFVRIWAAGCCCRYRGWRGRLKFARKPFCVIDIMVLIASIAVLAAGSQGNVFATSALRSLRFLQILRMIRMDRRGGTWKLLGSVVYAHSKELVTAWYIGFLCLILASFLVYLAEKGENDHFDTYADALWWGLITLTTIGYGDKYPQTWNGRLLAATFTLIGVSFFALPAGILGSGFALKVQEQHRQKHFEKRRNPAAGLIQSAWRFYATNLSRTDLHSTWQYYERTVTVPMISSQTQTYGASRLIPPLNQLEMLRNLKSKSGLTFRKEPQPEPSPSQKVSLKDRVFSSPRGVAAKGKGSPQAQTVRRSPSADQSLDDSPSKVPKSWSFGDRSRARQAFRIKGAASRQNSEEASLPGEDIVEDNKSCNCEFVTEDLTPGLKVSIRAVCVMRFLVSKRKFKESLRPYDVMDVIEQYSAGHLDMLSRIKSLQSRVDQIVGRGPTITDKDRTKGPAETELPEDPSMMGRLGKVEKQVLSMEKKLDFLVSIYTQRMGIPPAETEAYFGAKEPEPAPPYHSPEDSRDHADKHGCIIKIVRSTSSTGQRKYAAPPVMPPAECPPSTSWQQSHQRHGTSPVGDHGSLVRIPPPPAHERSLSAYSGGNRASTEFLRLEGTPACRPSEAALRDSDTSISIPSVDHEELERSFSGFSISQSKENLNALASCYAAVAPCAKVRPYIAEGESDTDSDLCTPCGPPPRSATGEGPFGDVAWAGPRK
Summary of the method: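 System: KCNQ2-expressing CHO cells in automated perforated patch clamp / Medium: external saline pH 7.4, 4 mM KCl, K-gluconate/KCl internal pH 7.25 / Probe or stimulus: depolarization from -90 mV to +40 mV, 2,000 ms / Signal: automated patch clamp, amphotericin B perforation, steady-state current at +40 mV / Evaluation: current change % relative to pre-compound current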
`COc1ccc(NC(=O)Cc2cccc(Cl)c2)c(OC)c1` was tested, and the IC50 was 1.24 µM.
Compound `O=C(Cc1cccc(Cl)c1)Nc1cccc(N2CCCC2)c1` has an IC50 of 1.02 µM.
In the case of `CN(C)c1ccccc1NC(=O)Cc1cccc(Cl)c1`, the IC50 is reported as 27.5 µM.
Compound `O=C(Cc1cccc(Cl)c1)Nc1ccccc1-n1cccc1` has an IC50 of 12.3 µM.
With `O=C(Cc1cccc(Cl)c1)Nc1ccc(N2CCCC2)cc1` the IC50 was 8.66 µM.
`O=C(Cc1cccc(Cl)c1)Nc1ccccc1N1CCCCC1` gave an IC50 of 7.09 µM.
`O=C(Cc1cccc(Cl)c1)Nc1ccc(Cl)cc1Cl` was tested, and the IC50 was 1.52 µM.

Same assay, conditions: automated patch clamp current, at 30 µM (top of the series)
`CCN(C)c1ccccc1NC(=O)Cc1cccc(Cl)c1` was tested, and the “current change %, negative = inhibition” value was “inactive”.
For `O=C(Cc1cccc(Cl)c1)Nc1ccccc1N1CCCCCCC1`, the “current change %, negative = inhibition” value was “inactive”.
In the case of `O=C(Cc1cccc(Cl)c1)Nc1cccc(F)c1F`, the “current change %, negative = inhibition” value is reported as “inactive”.
With `O=C(Cc1cccc(Cl)c1)Nc1ccc(F)cc1F` the “current change %, negative = inhibition” value was “inactive”.
With `CN(Cc1ccccc1)c1ccccc1NC(=O)Cc1cccc(Cl)c1` the “current change %, negative = inhibition” value was “inactive”.
For `O=C(Cc1cccc(Cl)c1)Nc1cccc2c1OCO2`, the “current change %, negative = inhibition” value was “inactive”.
In the case of `CN(C(=O)Cc1ccccc1)c1ccccc1N1CCCC1`, the “current change %, negative = inhibition” value is reported as “inactive”.
In the case of `O=C(Cc1cccc(Cl)c1)Nc1ccccc1F`, the “current change %, negative = inhibition” value is reported as “inactive”.
In the case of `CCC(C(=O)N(C)c1ccccc1N1CCCC1)c1ccccc1` (configuration not stated), the “current change %, negative = inhibition” value is reported as “inactive”.
`O=C(Cc1cccc(Cl)c1)Nc1ccccc1N1CCOCC1` was tested, and the “current change %, negative = inhibition” value was “inactive”.
